The term MIC denotes the smallest concentration in the dilution series that meets the test's criterion for growth inhibition. Higher therefore signals weaker potency.

This note sets out measurements from ChEMBL document CHEMBL1649112, “Effects of exposure of Clostridium difficile PCR ribotypes 027 and 001 to fluoroquinolones in a human gut model” (Antimicrob Agents Chemother, 2009).

Series [1] deals with Clostridioides difficile. Nature of the series: Antimicrobial activity against Clostridium difficile PCR ribotype 001 expressing gyrB Glu466Lys mutant grown on fluoroquinolone-containing medium after 48 hrs. Type of series: functional. As to conditions: PCR ribotype 001, 48 h.
For another series, the system named is Clostridium. Nature of the series: Antimicrobial activity against Clostridium in three-stage chemostat gut model assessed as log reduction in bacterial count at 63 mg/liter administered daily for 7 days. Type of series: functional. An outline of the steps: (§1)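 Three-stage anaerobic chemostat (37°C, N2-sparged; vessels at pH 5.5, 6.2 and 6.8; 66.7 h total retention) primed with 10% (wt/vol) pooled C. difficile-negative feces from healthy elderly donors. Instillation began on day 21. Vessel 2 and 3 samples were diluted 10-fold serially to 10–7 in prereduced peptone water and plated on selective agars in triplicate; counts are log10 CFU/ml.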

For series [2], the system named is Clostridioides difficile. Nature of the series: Induction of cytotoxin production in Clostridium difficile PCR ribotype 027 in three-stage chemostat gut model at 63 mg/liter administered daily for 7 days measured after 2 days. Type of series: functional, organism-based. The procedure, abridged:
(§2)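 Gut model as above; on day 21 drug instillation began and a second C. difficile spore inoculum was added to vessel 1. Sample supernatants (16,000 x g) were diluted serially to 10–7 in PBS pH 7.4 and applied to Vero monolayers at 37°C in 5% CO2. Cell rounding was read at 24 and 48 h, and titers are given in relative units.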

Series [3] has as its system Clostridioides difficile. Nature of the series: Antimicrobial activity against Clostridium difficile PCR ribotype 027 expressing gyrB Glu466Lys mutant grown on fluoroquinolone-containing medium after 48 hrs. The series is classed as functional. As to conditions: PCR ribotype 027, 48 h.
Series [4] can be described thus: Drug level in human feces. The series is classed as ADME, tissue-based.
The test system of series [5] is Lactobacillus. Nature of the series: Antimicrobial activity against Lactobacillus in three-stage chemostat gut model assessed as log reduction in bacterial count at 63 mg/liter administered daily for 7 days. The series is classed as functional. The procedure, abridged:
as §1

Series [6] concerns Clostridioides difficile. Nature of the series: Induction of cytotoxin production in Clostridium difficile PCR ribotype 001 in three-stage chemostat gut model at 63 mg/liter administered daily for 7 days measured after 3 days. Type of series: functional, organism-based. The procedure, abridged: as §2
In another series the test system is Bacteroides sp. Nature of the series: Antimicrobial activity against Bacteroides sp. in three-stage chemostat gut model assessed as log reduction in bacterial count at 63 mg/liter administered daily for 7 days. The series is classed as functional. The procedure, abridged:
as §1

In the next series the test system is Enterococcus. Nature of the series: Antimicrobial activity against Enterococcus in three-stage chemostat gut model assessed as log reduction in bacterial count at 63 mg/liter administered daily for 7 days. Type of series: functional, organism-based. An outline of the steps:
as §1

The subject of series [7] is Bifidobacterium. Nature of the series: Antimicrobial activity against Bifidobacterium in three-stage chemostat gut model assessed as log reduction in bacterial count at 139 mg/liter administered every 12 hrs for 7 days. Type of series: functional. An outline of the steps:
as §1

Series [8] has as its system Bifidobacterium. Nature of the series: Antimicrobial activity against Bifidobacterium in three-stage chemostat gut model assessed as log reduction in bacterial count at 43 mg/liter administered daily for 7 days. The series is classed as functional. The procedure, abridged:
as §1

Series [9] relates to Lactobacillus. Nature of the series: Antimicrobial activity against Lactobacillus in three-stage chemostat gut model assessed as log reduction in bacterial count at 43 mg/liter administered daily for 7 days. Type of series: functional. An outline of the steps:
as §1

Structures are written as SMILES. The source made the active and inactive calls.

`C[C@H]1COc2c(N3CCN(C)CC3)c(F)cc3c(=O)c(C(=O)O)cn1c23.C[C@H]1COc2c(N3CCN(C)CC3)c(F)cc3c(=O)c(C(=O)O)cn1c23.O` [LEVOFLOXACIN]: the MIC in the series on Clostridioides difficile [1] and with Clostridioides difficile [3] was 256 µg/mL in each case. For the same molecule, the result in the series with Clostridium, in the series with Lactobacillus [5] and with Enterococcus was inactive. In addition, the outcome with Clostridioides difficile [2] and in the series on Clostridioides difficile [6] was Active. For the same molecule, in [4], the Drug uptake was found to be 94 mg/kg. For the same molecule, in the series with Bacteroides sp., the FC turned out to be 1.

Take `O=C(O)c1cn(C2CC2)c2cc(N3CCNCC3)c(F)cc2c1=O` [CIPROFLOXACIN]: the result in the series on Bifidobacterium [7] was Active. The molecule also returned a Drug uptake in [4] of 139 mg/kg.

As to `COc1c(N2C[C@@H]3CCCN[C@@H]3C2)c(F)cc2c(=O)c(C(=O)O)cn(C3CC3)c12` [MOXIFLOXACIN], the outcome with Bifidobacterium [8] and in the series on Lactobacillus [9] was inactive. In [4], this molecule yielded a Drug uptake of 66 mg/kg.
